# Activity calls are given as the source filed them. No cut-off for these calls is given here.
# Key:
# [1] = system: Pseudomonas aeruginosa; test: Antibacterial activity against Pseudomonas aeruginosa ATCC27853 incubated for 24 hrs by CLSI-based broth microdilution method; format: functional
# [2] = system: Bacillus subtilis; test: Antibacterial activity against Bacillus subtilis ATCC9372 incubated for 24 hrs by CLSI-based broth microdilution method; format: functional
# [3] = system: Staphylococcus aureus; test: Antibacterial activity against Staphylococcus aureus clinical isolate incubated for 24 hrs by CLSI-based broth microdilution method; format: functional
# [4] = system: Staphylococcus aureus; test: Antibacterial activity against Staphylococcus aureus ATCC25923 incubated for 24 hrs by CLSI-based broth microdilution method; format: functional
# [5] = system: Bacillus subtilis; test: Inhibition of ftsZ in Bacillus subtilis assessed as increase in enzyme polymerization kinetics at 5 ug/ml measured for 30 mins by microtiter plate-based light scattering assay; details: dose 5.0 µg/ml
# Method in brief: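 Purified recombinant B. subtilis FtsZ was used. Polymerization was followed as light scattering in microtiter plates, read as time-dependent absorbance at 340 nm at several compound concentrations. Vehicle, CIP and LIN served as controls.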
# [6] = system: Staphylococcus aureus; test: Antibacterial activity against penicillin-resistant Staphylococcus aureus incubated for 24 hrs by CLSI-based broth microdilution method; format: functional
# [7] = system: Staphylococcus aureus; test: Antibacterial activity against methicillin-resistant Staphylococcus aureus ATCC43300 incubated for 24 hrs by CLSI-based broth microdilution method; format: functional
# [8] = system: Bacillus pumilus; test: Antibacterial activity against Bacillus pumilus CMCC63202 incubated for 24 hrs by CLSI-based broth microdilution method; format: functional
# [9] = system: Escherichia coli; test: Antibacterial activity against Escherichia coli ATCC25922 incubated for 24 hrs by CLSI-based broth microdilution method; format: functional; details: ATCC 25922
# [10] = system: Staphylococcus aureus; test: Bactericidal activity against Staphylococcus aureus ATCC25923 assessed as reduction in number of colony forming units incubated for 24 hrs followed by re-plating and reincubation on tryptic soy agar plate for 24 hrs; format: functional
# [11] = system: Staphylococcus aureus; test: Bactericidal activity against penicillin-resistant Staphylococcus aureus assessed as reduction in number of colony forming units incubated for 24 hrs followed by re-plating and reincubation on tryptic soy agar plate for 24 hrs; format: functional
# [12] = system: Staphylococcus aureus; test: In-vivo antibacterial activity against Staphylococcus aureus infected in KM mouse model assessed as reduction in bacterial load in blood at 10 mg/kg, iv administered thrice daily and measured after 48 hrs; format: functional, organism-based
# Method in brief: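 Groups of four KM mice (average 20 g) were infected i.v. with 8.5 × 10⁸ CFU of a clinical S. aureus isolate resistant to CIP and ERY, in 0.15 mL saline. Treatment was 10 mg/kg i.v. three times daily. Vehicle was 2% DMAC, 30% PEG400/PG (1:1) and 5% HPβCD in water; vehicle and LIN arms were included. At 48 h, retro-orbital blood (0.1 mL) was plated on TSA for CFU counts.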
# [13] = system: Bacillus subtilis; test: Inhibition of ftsZ in Bacillus subtilis assessed as increase in enzyme polymerization kinetics at 10 ug/ml measured for 30 mins by microtiter plate-based light scattering assay; details: dose 10.0 µg/ml
# [14] = system: Staphylococcus aureus; test: Bactericidal activity against methicillin-resistant Staphylococcus aureus ATCC43300 assessed as reduction in number of colony forming units incubated for 24 hrs followed by re-plating and reincubation on tryptic soy agar plate for 24 hrs; format: functional
# [15] = system: Staphylococcus aureus; test: Bactericidal activity against Staphylococcus aureus clinical isolate assessed as reduction in number of colony forming units incubated for 24 hrs followed by re-plating and reincubation on tryptic soy agar plate for 24 hrs; format: functional
# [16] = system: Staphylococcus aureus; test: Bacteriostatic activity against methicillin-resistant Staphylococcus aureus ATCC43300 assessed as ratio of MBC to MIC; format: functional
# [17] = system: Staphylococcus aureus; test: Bacteriostatic activity against Staphylococcus aureus ATCC25923 assessed as ratio of MBC to MIC; format: functional
# [18] = system: Staphylococcus aureus; test: Bacteriostatic activity against Staphylococcus aureus clinical isolate assessed as ratio of MBC to MIC; format: functional
# [19] = system: Staphylococcus aureus; test: Bacteriostatic activity against penicillin-resistant Staphylococcus aureus assessed as ratio of MBC to MIC; format: functional
SMILES,MIC [1] [mg/L],MIC [2] [mg/L],MIC [3] [mg/L],MIC [4] [mg/L],FtsZ polymerization increase (active/inactive call) [5],MIC [6] [mg/L],MIC [7] [mg/L],MIC [8] [mg/L],MIC [9] [mg/L],MBC [10] [mg/L],MBC [11],Activity [12],inhibition [13],MBC [14],MBC [15],Ratio [16],Ratio [17],Ratio [18],Ratio [19]
CCCCc1ccc(C2=NO[C@H](COc3ccc(F)c(C(N)=O)c3F)C2)cc1,> 64,≤ 0.125,≤ 0.125,0.25,Active,0.25,≤ 0.125,≤ 0.125,> 64,,,,,,,,,,
NC(=O)c1c(F)ccc(OCC2=NOC(c3ccc(Cl)cc3Cl)C2)c1F (stereo unspecified),> 64,2,16,32,,32,16,0.5,> 64,,,,,,,,,,
CC(=O)NC[C@H]1CN(c2ccc(N3CCOCC3)c(F)c2)C(=O)O1 [LINEZOLID],> 64,0.5,1,,,1,,1,> 64,> 64,> 64 mg/L,Active,inactive,> 64 mg/L,64 mg/L,,,,
CC[C@H]1OC(=O)[C@H](C)[C@@H](O[C@H]2C[C@@](C)(OC)[C@@H](O)[C@H](C)O2)[C@H](C)[C@@H](O[C@@H]2O[C@H](C)C[C@H](N(C)C)[C@H]2O)[C@](C)(O)C[C@@H](C)C(=O)[C@H](C)[C@@H](O)[C@]1(C)O [ERYTHROMYCIN],32,≤ 0.125,> 64,≤ 0.125,,,> 64,≤ 0.125,16,,,,,,,,,,
CCCCc1ccc(C2=NO[C@@H](COc3ccc(F)c(C(N)=O)c3F)C2)cc1,> 64,0.25,2,4,Active,1,2,0.5,> 64,,,,,,,,,,
CCc1ccc(C2CC(COc3ccc(F)c(C(N)=O)c3F)=NO2)cc1 (stereo unspecified),> 64,4,,64,,> 64,64,16,> 64,,,,,,,,,,
CC(C)c1ccc(C2=NOC(COc3ccc(F)c(C(N)=O)c3F)C2)cc1 (stereo unspecified),> 64,≤ 0.125,,4,,16,4,≤ 0.125,> 64,,,,,,,,,,
NC(=O)c1c(F)ccc(OCc2nc3cc(Cl)cnc3s2)c1F,> 64,0.5,1,1,,1,1,0.5,> 64,,,,,,,,,,
NC(=O)c1c(F)ccc(OCC2CC(c3ccco3)=NO2)c1F (stereo unspecified),> 64,64,,> 64,,> 64,> 64,> 64,> 64,,,,,,,,,,
CN(C)c1ccc(C2=NOC(COc3ccc(F)c(C(N)=O)c3F)C2)cc1 (stereo unspecified),> 64,16,,> 64,,> 64,> 64,64,> 64,,,,,,,,,,
CCCCc1ccc(-c2cc(COc3ccc(F)c(C(N)=O)c3F)on2)cc1,,,,,Active,,,,,,,,,,,,,,
CCOc1cccc(C2CC(COc3ccc(F)c(C(N)=O)c3F)=NO2)c1 (stereo unspecified),> 64,64,,> 64,,> 64,> 64,> 64,> 64,,,,,,,,,,
NC(=O)c1c(F)ccc(OCC2=NOC(c3ccc(Br)cc3)C2)c1F (stereo unspecified),> 64,8,,> 64,,> 64,32,32,> 64,,,,,,,,,,
O=C(O)c1cn(C2CC2)c2cc(N3CCNCC3)c(F)cc2c1=O,,,,,,,,,,,,,inactive,,,,,,
NC(=O)c1c(F)ccc(OCC2=NOC(c3ccc(F)cc3)C2)c1F (stereo unspecified),> 64,16,,> 64,,> 64,> 64,64,> 64,,,,,,,,,,
CCOc1ccc(C2CC(COc3ccc(F)c(C(N)=O)c3F)=NO2)cc1 (stereo unspecified),> 64,16,,> 64,,> 64,64,64,> 64,,,,,,,,,,
CC(C)(C)c1ccc(C2=NOC(COc3ccc(F)c(C(N)=O)c3F)C2)cc1 (stereo unspecified),> 64,0.25,4,4,,4,2,≤ 0.125,> 64,,,,,,,,,,
CCCCc1ccc(C2CC(COc3ccc(F)c(C(N)=O)c3F)=NO2)cc1 (stereo unspecified),> 64,≤ 0.125,,8,,4,4,0.5,> 64,,,,,,,,,,
CC[C@H]1OC(=O)[C@H](C)[C@@H](O[C@H]2C[C@@](C)(OC)[C@@H](O)[C@H](C)O2)[C@H](C)[C@@H](O[C@@H]2O[C@H](C)C[C@H](N(C)C)[C@H]2O)[C@](C)(OC)C[C@@H](C)C(=O)[C@H](C)[C@@H](O)[C@]1(C)O [CLARITHROMYCIN],,,> 64,0.125,,,> 64,,,4,inactive,,,inactive,inactive,inactive,32,inactive,inactive
Cc1ccc(C2=NOC(COc3ccc(F)c(C(N)=O)c3F)C2)cc1 (stereo unspecified),> 64,16,,32,,> 64,32,16,> 64,,,,,,,,,,
NC(=O)c1c(F)ccc(OCC2CC(c3ccccc3)=NO2)c1F (stereo unspecified),> 64,16,,> 64,,> 64,> 64,64,> 64,,,,,,,,,,

# — ChEMBL document CHEMBL4665863 (Bioorg Med Chem, 2020)
